Data published in ChEMBL document CHEMBL4665766, “Synthesis and in vitro evaluation of vanillin derivatives as multi-target therapeutics for the treatment of Alzheimer's disease” (Bioorg Med Chem Lett, 2020).
Active and inactive are the calls of the source. The rule behind the calls is not given here.

Legend:
Cholinesterase = Cholinesterase (Equus caballus, UniProt P81908); experiment: (§1) Inhibition of equine BuChE by Ellman's method
Method in brief: (§2)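 Equine serum BuChE stock at 22 U/mL in 20 mM Tris HCl (pH 7.5), diluted 3/100 before use. Methanol dilutions of compound (≤1% DMSO) were preincubated 10 min at 37°C with enzyme and 3 mM DTNB solution (phosphate/Hepes buffer, pH 7.5). Butyrylthiocholine iodide solution (15 mM) was then added, with 10 min further incubation, and absorbance was read at 415 nm. IC50 (50% activity inhibited) was taken from 3 independent experiments.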

[1] = Antioxidant activity assessed as trolox equivalent of AAPH-induced radical scavenging activity preincubated for 10 mins followed by AAPH addition and measured every minute for 35 mins by ORAC fluorescein assay; assay type: functional; details: time min <=35
[2] = Antioxidant activity assessed as increase in total ferric ion reducing activity using FeCl3.H2O and TPTZ by measuring trolox equivalents at pH 3.6 measured at different time interval up to 150 mins by microplate reader based FRAP assay; assay type: functional; set-up: unit not given here; details: time min <=150
Acetylcholinesterase = Acetylcholinesterase (Electrophorus electricus, UniProt O42275); experiment: (§3) Inhibition of electric eel AChE by Ellman's method
Method in brief: (§4)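 Electrophorus electricus AChE stock at 22 U/mL in 20 mM Tris HCl (pH 7.5), diluted 1/100 before use. Compound dilution series in methanol (≤1% DMSO) was preincubated with enzyme and DTNB solution (3 mM, phosphate/Hepes 0.05 M/0.09 M, pH 7.5) for 10 min at 37°C. Acetylthiocholine iodide solution (15 mM) was then added for a further 10 min, and A415 was read. IC50 is the 50% activity inhibition point, from 3 independent experiments.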

[3] = Antioxidant activity assessed as DPPH free radical scavenging activity after 1 hr by microplate reader based assay; assay type: functional
[4] = Selectivity index, ratio of IC50 for electric eel AChE to IC50 for equine BuChE
Method in brief: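 Ratio of Ellman-assay IC50 values, AChE IC50 divided by BuChE IC50. Electric eel AChE was diluted 1/100 with acetylthiocholine substrate. Equine BuChE was diluted 3/100 with butyrylthiocholine substrate. Both enzymes were preincubated with compound and DTNB for 10 min at 37°C, given 10 min with substrate, and read at 415 nm.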

[5] = target: Cholinesterase (Equus caballus) (UniProt P81908); experiment: as §1; method in brief: as §2
[6] = target: Acetylcholinesterase (Electrophorus electricus) (UniProt O42275); experiment: as §3; method in brief: as §4
[7] = target: Cholinesterase (Equus caballus) (UniProt P81908); experiment: Potency index, ratio of rivastigmine IC50 to test compound IC50 for inhibition of equine BuChE
[8] = target: Cholinesterase (Equus caballus) (UniProt P81908); experiment: Potency index, ratio of neostigmine IC50 to test compound IC50 for inhibition of equine BuChE
[9] = Potency index, ratio of trolox to test compound for antioxidant activity assessed as trolox equivalent of AAPH scavenging activity by ORAC fluorescein assay; assay type: functional
Method in brief: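 Compounds from 10 mM DMSO stocks and Trolox diluted in 75 mM phosphate buffer, pH 7.4. […] with 25 nM sodium fluorescein (solution concentration), then 0.15 M AAPH solution added. Fluorescence (ex 485, em 525 nm) […]. TE from comparing the slopes of Trolox and compound calibration curves; mean ± SD of 3 independent experiments.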

[10] = Potency index, ratio of test compound trolox equivalent to vanillin trolox equivalent for antioxidant activity assessed as ferric ion reducing activity by FRAP assay; assay type: functional

Cholinesterase (Equus caballus), sequence (P81908 whole entry): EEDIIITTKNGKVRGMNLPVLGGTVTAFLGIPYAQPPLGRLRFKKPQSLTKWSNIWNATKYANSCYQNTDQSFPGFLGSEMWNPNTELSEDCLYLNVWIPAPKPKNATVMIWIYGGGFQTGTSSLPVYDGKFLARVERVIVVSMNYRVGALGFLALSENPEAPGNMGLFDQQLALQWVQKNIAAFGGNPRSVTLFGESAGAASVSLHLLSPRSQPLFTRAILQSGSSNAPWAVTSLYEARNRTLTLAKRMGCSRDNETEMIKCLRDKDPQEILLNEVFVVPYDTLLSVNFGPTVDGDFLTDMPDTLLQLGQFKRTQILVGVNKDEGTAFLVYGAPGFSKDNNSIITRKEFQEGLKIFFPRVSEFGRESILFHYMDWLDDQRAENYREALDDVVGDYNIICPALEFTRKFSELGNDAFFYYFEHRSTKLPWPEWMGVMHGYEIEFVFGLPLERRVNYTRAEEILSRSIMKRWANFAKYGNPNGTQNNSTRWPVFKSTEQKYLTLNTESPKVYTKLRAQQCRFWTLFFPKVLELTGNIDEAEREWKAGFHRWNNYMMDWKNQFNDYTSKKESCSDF
Cholinesterase, sequence (P81908 whole entry): as above
Acetylcholinesterase, sequence (O42275 whole entry): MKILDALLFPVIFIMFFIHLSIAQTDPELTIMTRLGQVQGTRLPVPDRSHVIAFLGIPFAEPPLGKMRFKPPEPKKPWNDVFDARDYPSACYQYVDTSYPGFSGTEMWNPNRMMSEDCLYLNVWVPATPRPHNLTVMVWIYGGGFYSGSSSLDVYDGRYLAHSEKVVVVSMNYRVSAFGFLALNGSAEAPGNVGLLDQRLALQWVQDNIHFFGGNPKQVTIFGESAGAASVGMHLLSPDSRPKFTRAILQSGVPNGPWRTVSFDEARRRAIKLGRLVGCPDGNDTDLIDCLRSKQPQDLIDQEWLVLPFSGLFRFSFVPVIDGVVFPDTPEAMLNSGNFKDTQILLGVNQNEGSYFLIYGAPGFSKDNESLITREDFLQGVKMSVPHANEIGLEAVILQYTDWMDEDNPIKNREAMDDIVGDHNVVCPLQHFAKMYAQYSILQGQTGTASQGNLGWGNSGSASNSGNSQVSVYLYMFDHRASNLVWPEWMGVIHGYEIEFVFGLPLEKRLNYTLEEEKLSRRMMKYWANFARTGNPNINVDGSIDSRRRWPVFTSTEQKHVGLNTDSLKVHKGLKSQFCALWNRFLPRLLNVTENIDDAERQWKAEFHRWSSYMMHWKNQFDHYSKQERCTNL
Acetylcholinesterase (Electrophorus electricus), sequence (O42275 24-633 limits assumed): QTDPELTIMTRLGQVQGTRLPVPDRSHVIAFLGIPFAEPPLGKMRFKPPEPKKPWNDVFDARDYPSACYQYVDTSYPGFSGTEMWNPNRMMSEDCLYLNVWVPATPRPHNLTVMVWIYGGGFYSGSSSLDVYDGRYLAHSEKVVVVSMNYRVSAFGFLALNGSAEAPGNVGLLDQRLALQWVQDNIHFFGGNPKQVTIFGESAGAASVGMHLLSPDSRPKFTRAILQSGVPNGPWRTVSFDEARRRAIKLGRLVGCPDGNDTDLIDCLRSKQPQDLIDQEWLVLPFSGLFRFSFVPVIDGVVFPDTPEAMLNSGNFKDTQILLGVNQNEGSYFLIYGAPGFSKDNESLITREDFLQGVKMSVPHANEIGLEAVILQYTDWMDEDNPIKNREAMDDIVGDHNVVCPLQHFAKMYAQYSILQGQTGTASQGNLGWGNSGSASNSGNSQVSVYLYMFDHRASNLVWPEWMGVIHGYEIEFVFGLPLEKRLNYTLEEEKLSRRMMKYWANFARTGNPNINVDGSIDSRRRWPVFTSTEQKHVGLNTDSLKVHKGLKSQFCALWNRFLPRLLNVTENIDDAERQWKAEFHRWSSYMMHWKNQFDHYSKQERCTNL

`COc1cc(CNCCCCN2C(=O)c3cccc4cccc(c34)C2=O)ccc1O` showed an IC50 (Cholinesterase) of 0.9 µM, an Activity [1] of 8.1 and an Activity [2] of 0.26. For the same molecule, the IC50 (Acetylcholinesterase) was 13.7 µM, the IC50 [3] was 62 µM and the Ratio IC50 [4] was 15.2.

In the case of `COc1cc(C=O)ccc1O` [VANILLIN], the inhibition [5] is reported as “inactive”, the Activity [1] is reported as 2.2 and the Activity [2] is reported as 0.02. The inhibition [6] was “inactive” and the IC50 [3] was 7920 µM.

In the case of `COc1cc(CNCCCNC(=O)c2ccccc2CO)ccc1O`, the Activity [2] is reported as 0.96 and the IC50 [3] is reported as 113 µM.

`COc1cc(CN(CCCN2C(=O)c3cccc4cccc(c34)C2=O)Cc2ccc(O)c(OC)c2)ccc1O` gave a Ratio IC50 [7] of 3, an IC50 (Cholinesterase) of 0.27 µM and an Activity [1] of 9.43. The Ratio IC50 [8] was 10, the Ratio [9] was 10 and the Activity [2] was 0.49. It also gave an IC50 (Acetylcholinesterase) of 14.3 µM, an IC50 [3] of 16.7 µM and a Ratio IC50 [4] of 53.1. For the same molecule, the Ratio [10] was 25.

`COc1cc(CNCCCCCCCN2C(=O)c3cccc4cccc(c34)C2=O)ccc1O` gave an IC50 (Cholinesterase) of 1.5 µM, an Activity [1] of 6.7 and an Activity [2] of 0.34. It also gave an IC50 (Acetylcholinesterase) of 3.33 µM, an IC50 [3] of 70 µM and a Ratio IC50 [4] of 2.22.

For `CN(C)C(=O)Oc1cccc([N+](C)(C)C)c1` [NEOSTIGMINE], the IC50 (Cholinesterase) was 2.93 µM, the IC50 (Acetylcholinesterase) was 7.5 µM and the Ratio IC50 [4] was 2.56.

`COc1cc(CNCCCCCCN2C(=O)c3ccccc3C2=O)ccc1O` gave an IC50 (Cholinesterase) of 0.37 µM, an Activity [1] of 13.2 and an Activity [2] of 0.23. It also gave an IC50 (Acetylcholinesterase) of 4.67 µM, an IC50 [3] of 82.3 µM and a Ratio IC50 [4] of 12.6.
